Laboratory results published in ChEMBL document CHEMBL1121844, “Synthesis and preliminary antitumor evaluation of 5-iminodoxorubicin” (1981).

How the values were obtained:
Assay type in all cases: functional
Mus musculus [1] = test: Compound was evaluated for antitumor activity in mice injected intraperitoneal with leukemia P-388 cells, treated on days 5, 9, and 13th day at 4 mg/kg
How it was run: (§1)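 Mice received leukemia P-388 cells intraperitoneally on day 0. The specified dose was then given ip on days 5, 9 and 13. Read-out was % T/C, the survival time of treated mice relative to untreated controls. A T/C of 120% or more was defined as active.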

Mus musculus [2] = test: Compound was evaluated for antitumor activity in mice injected intraperitoneal with leukemia P-388 cells, treated on days 5, 9, and 13 th day at 16 mg/kg; how it was run: as §1
Rattus norvegicus = species: Rattus norvegicus; test: Compound was evaluated for augmentation of rat liver microsomal oxygen consumption relative to doxorubicin
Mus musculus [3] = test: Compound was evaluated for antitumor activity in mice injected intraperitoneal with leukemia P-388 cells, treated on days 5, 9, and 13th day at 8 mg/kg; how it was run: as §1
L1210 [4] = test: Dose required to inhibit the RNA synthesis in leukemia L1210 cells; settings: Mus musculus, read-out: ED50 (the source's name)
L1210 [5] = test: Dose required to inhibit the DNA synthesis in leukemia L1210 cells; settings: Mus musculus, read-out: ED50 (the source's name)
Mus musculus [6] = test: Compound was evaluated for antitumor activity in mice injected intraperitoneal with leukemia P-388 cells, treated on days 5, 9, and 13th day at 2 mg/kg; how it was run: as §1
Mus musculus [7] = test: Compound was evaluated for antitumor activity in mice injected intraperitoneal with leukemia P-388 cells, treated on days 5, 9, and 13 th day at 50 mg/kg; how it was run: as §1
Mus musculus [8] = test: Compound was evaluated for antitumor activity in mice injected intraperitoneal with leukemia P-388 cells, treated on days 5, 9, and 13th day at 25 mg/kg; how it was run: as §1
Mus musculus [9] = test: Compound was evaluated for antitumor activity in mice injected intraperitoneal with leukemia P-388 cells, treated on days 5, 9, and 13th day at 6.25 mg/kg; how it was run: as §1
Mus musculus [10] = test: Compound was evaluated for antitumor activity in mice injected intraperitoneal with leukemia P-388 cells, treated on days 5, 9, and 13th day at 12.5 mg/kg; how it was run: as §1
Nucleic Acid = test: Thermal denaturation for stabilization of helical DNA by the compound
Mus musculus [11] = test: Compound was evaluated for antitumor activity in mice injected intraperitoneal with leukemia P-388 cells, treated on days 5, 9, and 13 th day at 2 mg/kg; how it was run: as §1
Mus musculus [12] = test: Compound was evaluated for antitumor activity in mice injected intraperitoneal with leukemia P-388 cells, treated on days 5, 9, and 13 th day at 1 mg/kg; how it was run: as §1
Mus musculus [13] = test: Compound was evaluated for antitumor activity in mice injected intraperitoneal with leukemia P-388 cells, treated on days 5, 9, and 13 th day at 8 mg/kg; how it was run: as §1
Mus musculus [14] = test: Compound was evaluated for antitumor activity in mice injected intraperitoneal with leukemia P-388 cells, treated on days 5, 9, and 13 th day at 4 mg/kg; how it was run: as §1
Mus musculus [15] = test: Compound was evaluated for antitumor activity in mice injected intraperitoneal with leukemia P-388 cells, treated on days 5, 9, and 13th day at 3 mg/kg; how it was run: as §1
Mus musculus [16] = test: Compound was evaluated for antitumor activity in mice injected intraperitoneal with leukemia P-388 cells, treated on days 5, 9, and 13th day at 5.4 mg/kg; how it was run: as §1
Mus musculus [17] = test: Compound was evaluated for antitumor activity in mice injected intraperitoneal with leukemia P-388 cells, treated on days 5, 9, and 13th day at 9.6 mg/kg; how it was run: as §1
Mus musculus [18] = test: Compound was evaluated for antitumor activity in mice injected intraperitoneal with leukemia P-388 cells, treated on days 5, 9, and 13th day at 9 mg/kg; how it was run: as §1
Mus musculus [19] = test: Compound was evaluated for antitumor activity in mice injected intraperitoneal with leukemia P-388 cells, treated on days 5, 9, and 13th day at 5.76 mg/kg; how it was run: as §1
Mus musculus [20] = test: Compound was evaluated for antitumor activity in mice injected intraperitoneal with leukemia P-388 cells, treated on days 5, 9, and 13th day at 3.24 mg/kg; how it was run: as §1
Mus musculus [21] = test: Compound was evaluated for antitumor activity in mice injected intraperitoneal with leukemia P-388 cells, treated on days 5, 9, and 13th day at 6 mg/kg; how it was run: as §1
Mus musculus [22] = test: Compound was evaluated for antitumor activity in mice injected intraperitoneal with leukemia P-388 cells, treated on days 5, 9, and 13th day at 1.94 mg/kg; how it was run: as §1
Mus musculus [23] = test: Compound was evaluated for antitumor activity in mice injected intraperitoneal with leukemia P-388 cells, treated on days 5, 9, and 13th day at 12 mg/kg; how it was run: as §1
Mus musculus [24] = test: Compound was evaluated for antitumor activity in mice injected intraperitoneal with leukemia P-388 cells, treated on days 5, 9, and 13th day at 1.5 mg/kg; how it was run: as §1
Mus musculus [25] = test: Compound was evaluated for antitumor activity in mice injected intraperitoneal with leukemia P-388 cells, treated on days 5, 9, and 13th day at 16 mg/kg; how it was run: as §1
Mus musculus [26] = test: Compound was evaluated for antitumor activity in mice injected intraperitoneal with leukemia P-388 cells, treated on days 5, 9, and 13 th day at 24 mg/kg; how it was run: as §1
Mus musculus [27] = test: Compound was evaluated for antitumor activity in mice injected intraperitoneal with leukemia P-388 cells, treated on days 5, 9, and 13th day at 3.46 mg/kg; how it was run: as §1

In the case of `COc1cccc2c1C(=O)c1c(O)c3c(c(O)c1C2=O)C[C@@](O)(C(C)=O)C[C@@H]3O[C@H]1C[C@H](N)[C@H](O)[C@H](C)O1.Cl` [DAUNORUBICIN HYDROCHLORIDE], the T/C (Mus musculus [1]) is reported as 126%, the T/C (Mus musculus [2]) is reported as 123% and the Augmentation (Rattus norvegicus) is reported as 109%. For the same molecule, the T/C (Mus musculus [3]) was 129%, the EC50 (L1210 [4]) was 0.3 µM and the EC50 (L1210 [5]) was 1 µM. The T/C (Mus musculus [6]) was 123%.

`COc1cccc2c1C(=N)c1c(O)c3c(c(O)c1C2=O)C[C@@](O)(C(=O)CO)C[C@@H]3OC1CC(N)C(O)C(C)O1.Cl` (stereo partly specified) showed a T/C (Mus musculus [7]) of 173%, a T/C (Mus musculus [8]) of 155% and a T/C (Mus musculus [9]) of 122%. The Augmentation (Rattus norvegicus) was 7.5%, the T/C (Mus musculus [10]) was 132% and the EC50 (L1210 [4]) was 2.1 µM. For the same molecule, the ΔTm (Nucleic Acid) was 6.9 °C and the EC50 (L1210 [5]) was 2 µM.

Work on `COc1cccc2c1C(=O)c1c(O)c3c(c(O)c1C2=O)C[C@@](O)(C(=O)CO)C[C@@H]3O[C@H]1C[C@H](N)[C@H](O)[C@H](C)O1.Cl` [DOXORUBICIN HYDROCHLORIDE] yielded a T/C (Mus musculus [11]) of 130%, a T/C (Mus musculus [12]) of 123% and a T/C (Mus musculus [13]) of 162%. For the same molecule, the T/C (Mus musculus [2]) was 125%, the Augmentation (Rattus norvegicus) was 100% and the T/C (Mus musculus [14]) was 144%. It also gave an EC50 (L1210 [4]) of 0.7 µM, a ΔTm (Nucleic Acid) of 13.4 °C and an EC50 (L1210 [5]) of 1.5 µM.

Molecule `COc1cccc2c1C(=N)c1c(O)c3c(c(O)c1C2=O)C[C@@](O)(C(C)=O)C[C@@H]3OC1CC(N)C(O)C(C)O1.Cl` (stereo partly specified) has a T/C (Mus musculus [15]) of 130%, a T/C (Mus musculus [16]) of 161% and a T/C (Mus musculus [17]) of 180%. For the same molecule, the T/C (Mus musculus [18]) was 157%, the T/C (Mus musculus [19]) was 186% and the T/C (Mus musculus [20]) was 150%. For the same molecule, the T/C (Mus musculus [21]) was 124%, the T/C (Mus musculus [22]) was 137% and the Augmentation (Rattus norvegicus) was 8.2%. The T/C (Mus musculus [23]) was 116%, the T/C (Mus musculus [24]) was 126% and the T/C (Mus musculus [25]) was 140%. The EC50 (L1210 [4]) was 1.3 µM, the T/C (Mus musculus [26]) was 126% and the ΔTm (Nucleic Acid) was 6.2 °C. For the same molecule, the T/C (Mus musculus [27]) was 177% and the EC50 (L1210 [5]) was 1.6 µM.
